Legend:
Assay type in all cases: functional
T47D = assay: Growth inhibition of human T47D cells at 10 uM after 48 hrs by coulter counter analysis; settings: read-out: GI
Outline: (§1)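 Single-dose screen in the NCI 60 cell line panel. Cells grown in RPMI 1640 with 10% FBS. Compounds dissolved in DMSO and diluted in phosphate buffered saline, final DMSO under 1%. Duplicate wells seeded from culture at 6 × 10⁴ cells/ml. Incubated 48 h at 37 °C, humidified, 5% CO2. Cells diluted tenfold in saline and Coulter-counted. Percent growth inhibition computed against PBS/DMSO controls.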

NCI-H522 = assay: Growth inhibition of human NCI-H522 cells at 10 uM after 48 hrs by coulter counter analysis; settings: NCI-H522, 48 h, read-out: GI
Outline: (§2)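 Single-dose NCI 60-line panel screen of test compounds. Cells grown in RPMI 1640 with 10% FBS. Compounds dissolved in DMSO, then diluted in phosphate buffer saline (final DMSO below 1%). Wells run in duplicate at 6 × 10⁴ cells/ml. Controls held PBS and DMSO at matching dilutions. Incubation 48 h at 37 °C under humidified 5% CO2. Cells diluted tenfold in saline and counted by Coulter counter. Percent growth inhibition taken from mean-graph of treated-cell growth.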

LOX IMVI = assay: Growth inhibition of human LOXIMVI cells at 10 uM after 48 hrs by coulter counter analysis; settings: read-out: GI; outline: as §2
NCI-H322M = assay: Growth inhibition of human NCI-H322M cells at 10 uM after 48 hrs by coulter counter analysis; settings: read-out: GI; outline: as §2
UACC-62 = assay: Growth inhibition of human UACC62 cells at 10 uM after 48 hrs by coulter counter analysis; settings: UACC-62, 48 h, read-out: GI; outline: as §1
CCRF-CEM = assay: Growth inhibition of human CCRF-CEM cells at 10 uM after 48 hrs by coulter counter analysis; settings: read-out: GI; outline: as §2
SK-MEL-5 = assay: Growth inhibition of human SK-MEL-5 cells at 10 uM after 48 hrs by coulter counter analysis; settings: SK-MEL-5, 48 h, read-out: GI; outline: as §2
SNB-75 = assay: Growth inhibition of human SNB75 cells at 10 uM after 48 hrs by coulter counter analysis; settings: SNB-75, 48 h, read-out: GI; outline: as §1
SNB-19 = assay: Growth inhibition of human SNB19 cells at 10 uM after 48 hrs by coulter counter analysis; settings: SNB-19, 48 h, read-out: GI; outline: as §2
[1] = Growth inhibition of human Hs 578T cells at 10 uM after 48 hrs by coulter counter analysis; settings: read-out: GI; outline: as §2
A549 = assay: Growth inhibition of human A549/ATCC cells at 10 uM after 48 hrs by coulter counter analysis; settings: A549, 48 h, read-out: GI; outline: as §2
K562 = assay: Growth inhibition of human K562 cells at 10 uM after 48 hrs by coulter counter analysis; settings: K562, 48 h, read-out: GI; outline: as §2
SK-MEL-2 = assay: Growth inhibition of human SK-MEL-2 cells at 10 uM after 48 hrs by coulter counter analysis; settings: SK-MEL-2, 48 h, read-out: GI; outline: as §2
HT-29 = assay: Growth inhibition of human HT-29 cells at 10 uM after 48 hrs by coulter counter analysis; settings: HT-29, 48 h, read-out: GI; outline: as §2
[2] = Growth inhibition of human NCI-ADR-RES cells at 10 uM after 48 hrs by coulter counter analysis; settings: read-out: GI; outline: as §2
M14 = assay: Growth inhibition of human M14 cells at 10 uM after 48 hrs by coulter counter analysis; settings: M14, 48 h, read-out: GI; outline: as §2
SF-268 = assay: Growth inhibition of human SF268 cells at 10 uM after 48 hrs by coulter counter analysis; settings: SF-268, 48 h, read-out: GI; outline: as §2
HOP-62 = assay: Growth inhibition of human HOP62 cells at 10 uM after 48 hrs by coulter counter analysis; settings: HOP-62, 48 h, read-out: GI; outline: as §2
A498 = assay: Growth inhibition of human A498 cells at 10 uM after 48 hrs by coulter counter analysis; settings: A498, 48 h, read-out: GI; outline: as §2
SF-295 = assay: Growth inhibition of human SF295 cells at 10 uM after 48 hrs by coulter counter analysis; settings: SF-295, 48 h, read-out: GI; outline: as §2
IGROV-1 = assay: Growth inhibition of human IGROV1 cells at 10 uM after 48 hrs by coulter counter analysis; settings: IGROV-1, 48 h, read-out: GI; outline: as §2
NCI-H23 = assay: Growth inhibition of human NCI-H23 cells at 10 uM after 48 hrs by coulter counter analysis; settings: NCI-H23, 48 h, read-out: GI; outline: as §2
786-0 = assay: Growth inhibition of human 786-0 cells at 10 uM after 48 hrs by coulter counter analysis; settings: 786-0, 48 h, read-out: GI; outline: as §2
OVCAR-3 = assay: Growth inhibition of human OVCAR3 cells at 10 uM after 48 hrs by coulter counter analysis; settings: OVCAR-3, 48 h, read-out: GI; outline: as §2
HOP-92 = assay: Growth inhibition of human HOP92 cells at 10 uM after 48 hrs by coulter counter analysis; settings: HOP-92, 48 h, read-out: GI; outline: as §2
MOLT-4 = assay: Growth inhibition of human MOLT4 cells at 10 uM after 48 hrs by coulter counter analysis; settings: MOLT-4, 48 h, read-out: GI; outline: as §2
ACHN = assay: Growth inhibition of human ACHN cells at 10 uM after 48 hrs by coulter counter analysis; settings: read-out: GI; outline: as §2
HCC 2998 = assay: Growth inhibition of human HCC2998 cells at 10 uM after 48 hrs by coulter counter analysis; settings: HCC 2998, 48 h, read-out: GI; outline: as §2
Malme-3M = assay: Growth inhibition of human MALME-3M cells at 10 uM after 48 hrs by coulter counter analysis; settings: read-out: GI; outline: as §2
MDA-MB-435 = assay: Growth inhibition of human MDA-MB-435 cells at 10 uM after 48 hrs by coulter counter analysis; settings: MDA-MB-435, 48 h, read-out: GI; outline: as §2
SW-620 = assay: Growth inhibition of human SW620 cells at 10 uM after 48 hrs by coulter counter analysis; settings: SW-620, 48 h, read-out: GI; outline: as §1
EKVX = assay: Growth inhibition of human EKVX cells at 10 uM after 48 hrs by coulter counter analysis; settings: read-out: GI; outline: as §2
OVCAR-8 = assay: Growth inhibition of human OVCAR8 cells at 10 uM after 48 hrs by coulter counter analysis; settings: OVCAR-8, 48 h, read-out: GI; outline: as §2
OVCAR-5 = assay: Growth inhibition of human OVCAR5 cells at 10 uM after 48 hrs by coulter counter analysis; settings: OVCAR-5, 48 h, read-out: GI; outline: as §2
SN12C = assay: Growth inhibition of human SN12C cells at 10 uM after 48 hrs by coulter counter analysis; settings: read-out: GI; outline: as §2
DU-145 = assay: Growth inhibition of human DU145 cells at 10 uM after 48 hrs by coulter counter analysis; settings: DU-145, 48 h, read-out: GI; outline: as §2
MCF7 = assay: Growth inhibition of human MCF7 cells at 10 uM after 48 hrs by coulter counter analysis; settings: MCF7, 48 h, read-out: GI; outline: as §2

Measured: inhibition of growth at 10 µM

CCOC(=O)c1sc(NC(=O)CCN2CCOCC2)nc1C
21.9%: HOP-92
< 10%: all other assays above

CC(C(=O)Nc1nccs1)N1CCN(C)CC1 (centres undefined)
15.5%: SNB-75
< 10%: all other assays above

Source: ChEMBL document CHEMBL2040727, “Substituted thiazoles VI. Synthesis and antitumor activity of new 2-acetamido- and 2 or 3-propanamido-thiazole analogs” (2012)
